Results as given in ChEMBL document CHEMBL2177065, “14-Alkoxy- and 14-acyloxypyridomorphinans: μ agonist/δ antagonist opioid analgesics with diminished tolerance and dependence side effects” (J Med Chem, 2012).
The source made the active and inactive calls.

Columns and labels:
[1] = tested on: Mus musculus; test: Antinociceptive activity in icv dosed ICR mouse assessed as warm-water tail-withdrawal latency by tail flick assay in presence of naloxone; assay type: functional, organism-based
[2] = tested on: Mus musculus; test: Antinociceptive activity in ICR mouse assessed as warm-water tail-withdrawal latency at 1 nmol, icv by tail flick assay; assay type: functional
How it was run: (§1)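 Male ICR mice dosed i.c.v. in 5 µL (test compounds in 100% DMSO, morphine in water) under light ether anaesthesia. Tail withdrawal from 55 °C water, 10 s cutoff, tested 10–180 min post-injection. %MPE computed against pre-drug baseline. A50 with 95% confidence limits by linear regression at time of peak effect.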

[3] = tested on: Mus musculus; test: Antinociceptive activity in icv dosed ICR mouse assessed as warm-water tail-withdrawal latency by tail flick assay; assay type: functional; how it was run: as §1
[4] = molecular target: T1, Mu-type opioid receptor (Homo sapiens, UniProt P35372); test: Agonist activity at human mu opioid receptor expressed in CHO cells assessed as [35S]GTPgammaS binding by scintillation counting analysis relative to DAMGO; assay type: functional, cell-based
How it was run: (§2)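 Human KOR or MOR in CHO cell membranes (50 µg protein), 3 h at 25 °C, pH 7.4 Tris buffer with 100 mM NaCl, 10 mM MgCl2, 1 mM EDTA, 1 mM DTT, 0.1% BSA, GDP 40 µM and [35S]GTP-γ-S 50 pM. Stimulation = (S−B)/B×100, with Emax relative to U69,593 (KOR) or DAMGO (MOR). Curves were ten points, ≥3 experiments pooled. Antagonist Ke was taken from the shift in standard agonist EC50.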

[5] = molecular target: T1, Mu-type opioid receptor; test: Agonist activity at human mu opioid receptor expressed in CHO cells assessed as [35S]GTPgammaS binding by scintillation counting analysis; assay type: functional, cell-based; how it was run: as §2
[6] = Agonist activity at delta opioid receptor expressed in rat/mouse NG108-15 cells assessed as [35S]GTPgammaS binding by scintillation counting analysis relative to DADLE; assay type: functional, cell-based
How it was run: (§3)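 NG108-15 cell membranes (50 µg protein), 3 h at 25 °C, pH 7.4 Tris buffer with 100 mM NaCl, 10 mM MgCl2, 1 mM EDTA, 1 mM DTT, 0.1% BSA, GDP 40 µM and [35S]GTP-γ-S 50 pM. Nonspecific binding with 40 µM GTP-γ-S; filtration and scintillation counting. Stimulation = (S−B)/B×100, with Emax relative to DADLE. Curves were ten points, ≥3 experiments pooled. Ke was taken from the shift in standard agonist EC50.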

[7] = species: Homo sapiens; test: Selectivity ratio of Ki for human kappa opioid receptor to Ki for human delta opioid receptor
[8] = species: Homo sapiens; test: Selectivity ratio of Ki for human mu opioid receptor to Ki for human delta opioid receptor
[9] = molecular target: T2, Kappa-type opioid receptor (Homo sapiens, UniProt P41145); test: Displacement of [3H]U69,593 from human kappa opioid receptor expressed in CHO cells by scintillation counting analysis; assay type: cell-based
[10] = molecular target: T1, Mu-type opioid receptor; test: Displacement of [3H]DAMGO from human mu opioid receptor expressed in CHO cells by scintillation counting analysis; assay type: cell-based
[11] = molecular target: Delta-type opioid receptor (Homo sapiens, UniProt P41143); test: Displacement of [3H]DADLE from human delta opioid receptor expressed in CHO cells by scintillation counting analysis; assay type: cell-based
[12] = tested on: Mus musculus; test: Antinociceptive activity in ICR mouse assessed as warm-water tail-withdrawal latency at 10 nmol, icv by tail flick assay; assay type: functional; how it was run: as §1
[13] = tested on: Delta-type opioid receptor; test: Agonist activity at delta opioid receptor expressed in rat/mouse NG108-15 cells assessed as [35S]GTPgammaS binding at 10 uM by scintillation counting analysis; assay type: functional, cell-based; how it was run: as §3
[14] = molecular target: T2, Kappa-type opioid receptor; test: Agonist activity at human kappa opioid receptor expressed in CHO cells assessed as [35S]GTPgammaS binding by scintillation counting analysis relative to U69,593; assay type: functional, cell-based; how it was run: as §2
[15] = molecular target: T2, Kappa-type opioid receptor; test: Agonist activity at human kappa opioid receptor expressed in CHO cells assessed as [35S]GTPgammaS binding by scintillation counting analysis; assay type: functional, cell-based; how it was run: as §2
[16] = tested on: Delta-type opioid receptor; test: Antagonist activity at delta opioid receptor expressed in rat/mouse NG108-15 cells assessed as [35S]GTPgammaS binding by scintillation counting analysis; assay type: functional, cell-based; how it was run: as §3
[17] = molecular target: T1, Mu-type opioid receptor; test: Agonist activity at human mu opioid receptor expressed in CHO cells assessed as [35S]GTPgammaS binding at 10 uM by scintillation counting analysis; assay type: functional, cell-based; how it was run: as §2
[18] = molecular target: T2, Kappa-type opioid receptor; test: Agonist activity at human kappa opioid receptor expressed in CHO cells assessed as [35S]GTPgammaS binding at 10 uM by scintillation counting analysis; assay type: functional, cell-based; how it was run: as §2

T1 sequence (P35372 whole entry): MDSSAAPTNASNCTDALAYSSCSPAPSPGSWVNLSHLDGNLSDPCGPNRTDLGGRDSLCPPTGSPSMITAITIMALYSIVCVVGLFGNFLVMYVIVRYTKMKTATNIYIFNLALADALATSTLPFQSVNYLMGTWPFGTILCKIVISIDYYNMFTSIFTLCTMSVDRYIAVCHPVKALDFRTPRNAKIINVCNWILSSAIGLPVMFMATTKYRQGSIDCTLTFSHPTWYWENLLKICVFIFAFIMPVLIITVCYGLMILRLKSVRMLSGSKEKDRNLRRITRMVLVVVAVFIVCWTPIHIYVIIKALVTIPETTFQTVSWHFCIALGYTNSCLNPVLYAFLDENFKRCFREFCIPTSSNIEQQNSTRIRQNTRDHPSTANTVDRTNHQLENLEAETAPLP
Sequence of Delta-type opioid receptor (Homo sapiens, UniProt P41143) (P41143 whole entry): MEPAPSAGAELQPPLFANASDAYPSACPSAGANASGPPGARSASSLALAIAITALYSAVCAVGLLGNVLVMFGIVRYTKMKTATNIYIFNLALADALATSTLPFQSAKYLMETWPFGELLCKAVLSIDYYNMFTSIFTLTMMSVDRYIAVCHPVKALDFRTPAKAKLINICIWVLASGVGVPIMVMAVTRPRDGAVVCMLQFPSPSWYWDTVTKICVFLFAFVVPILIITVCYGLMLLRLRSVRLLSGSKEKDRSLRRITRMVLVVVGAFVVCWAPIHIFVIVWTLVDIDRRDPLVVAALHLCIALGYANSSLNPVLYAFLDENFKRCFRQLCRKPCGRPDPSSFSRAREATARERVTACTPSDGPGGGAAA
T2 sequence (P41145 whole entry): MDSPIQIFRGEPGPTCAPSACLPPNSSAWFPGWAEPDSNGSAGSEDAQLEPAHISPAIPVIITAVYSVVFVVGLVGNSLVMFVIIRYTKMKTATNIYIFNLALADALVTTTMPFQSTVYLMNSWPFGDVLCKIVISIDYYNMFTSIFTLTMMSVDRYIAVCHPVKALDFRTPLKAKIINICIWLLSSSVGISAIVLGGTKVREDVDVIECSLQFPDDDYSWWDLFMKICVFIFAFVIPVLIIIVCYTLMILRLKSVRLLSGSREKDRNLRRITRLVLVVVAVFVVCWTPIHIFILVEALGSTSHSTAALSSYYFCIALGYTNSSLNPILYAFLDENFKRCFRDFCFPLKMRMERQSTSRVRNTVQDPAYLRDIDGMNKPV

SMILES | Activity [1] | %max [2] [%] | A50 [3] [nmol] | Activity [3] | Emax [4] [%] | EC50 [5] [nM] | Emax [6] [%] | Ratio Ki [7] | Ratio Ki [8] | Ki [9] [nM] | Ki [10] [nM] | Ki [11] [nM] | %max [12] [%] | Activity [13] | Emax [14] [%] | EC50 [15] [nM] | Ke [16] [nM] | Activity [17] | Activity [18]
CN1CC[C@]23c4c5ccc(O)c4O[C@H]2c2ncc(-c4ccc(Cl)cc4)cc2C[C@@]3(OC/C=C/c2ccccc2)[C@H]1C5 | inactive | 91 | 0.23 | Dose-dependent effect | 130 | 4.27 | 84 | 1.4 | 0.36 | 1.55 | 0.41 | 1.14 | – | – | – | – | – | – | –
CO[C@@]12Cc3cc(-c4ccc(Cl)cc4)cnc3[C@@H]3Oc4c(O)ccc5c4[C@@]31CCN(C)[C@@H]2C5 | inactive | – | 1.44 | Dose-dependent effect | 118 | 379 | – | 17 | 4.8 | 28 | 7.89 | 1.63 | 98 | inactive | 36 | 633 | 1.6 | – | –
CN1CC[C@]23c4c5ccc(O)c4O[C@H]2c2ncc(-c4ccc(Cl)cc4)cc2C[C@@]3(OCc2ccccc2)[C@H]1C5 | – | – | – | – | 119 | 301 | 52 | 28 | 2.6 | 49 | 4.69 | 1.78 | – | – | 32 | 215 | 4.54 | – | –
CN1CC[C@]23c4c5ccc(O)c4O[C@H]2c2ncc(-c4ccc(Cl)cc4)cc2C[C@@]3(OC(=O)CCc2ccccc2)[C@H]1C5 | – | – | – | – | 105 | 48 | 59 | 4.6 | 0.98 | 4.41 | 0.94 | 0.96 | – | – | 16 | 136 | 1.64 | – | –
CO[C@@]12Cc3cc(-c4ccc(Cl)cc4)cnc3[C@@H]3Oc4c(O)ccc5c4[C@@]31CCN(CC1CC1)[C@@H]2C5 | – | – | – | – | – | – | – | 2.8 | 22 | 5.37 | 41.9 | 1.95 | – | inactive | – | – | – | inactive | –
O=C(CCc1ccccc1)O[C@@]12Cc3cc(-c4ccc(Cl)cc4)cnc3[C@@H]3Oc4c(O)ccc5c4[C@@]31CCN(CC1CC1)[C@@H]2C5 | – | – | – | – | – | – | – | 2.9 | 0.62 | 12 | 2.58 | 4.13 | – | inactive | 25 | 13 | 1.86 | inactive | –
Oc1ccc2c3c1O[C@H]1c4ncc(-c5ccc(Cl)cc5)cc4C[C@@]4(OCc5ccccc5)[C@@H](C2)N(CC2CC2)CC[C@]314 | – | – | – | – | – | – | – | 2.8 | 4.4 | 5.33 | 8.42 | 1.91 | – | inactive | 15 | 27 | 0.64 | inactive | –
Oc1ccc2c3c1O[C@H]1c4ncc(-c5ccc(Cl)cc5)cc4C[C@@]4(OC/C=C/c5ccccc5)[C@@H](C2)N(CC2CC2)CC[C@]314 | – | – | – | – | – | – | – | 0.89 | 0.81 | 3.31 | 3.03 | 3.74 | – | inactive | – | – | – | inactive | –
O=C(O[C@@]12Cc3cc(-c4ccc(Cl)cc4)cnc3[C@@H]3Oc4c(O)ccc5c4[C@@]31CCN(CC1CC1)[C@@H]2C5)c1ccccc1 | – | – | – | – | – | – | – | 1.3 | 2.2 | 117 | 192 | 87 | – | inactive | – | – | 218 | inactive | inactive
O=C(Cc1ccccc1)O[C@@]12Cc3cc(-c4ccc(Cl)cc4)cnc3[C@@H]3Oc4c(O)ccc5c4[C@@]31CCN(CC1CC1)[C@@H]2C5 | – | – | – | – | – | – | – | 2.3 | 0.78 | 3.1 | 1.04 | 1.33 | – | inactive | 34 | 26 | 0.37 | inactive | –
CN1CC[C@]23c4c5ccc(O)c4O[C@H]2c2ncc(-c4ccc(Cl)cc4)cc2C[C@@]3(OC(=O)Cc2ccccc2)[C@H]1C5 | – | – | – | – | 122 | 87 | 27 | 18 | 1.5 | 17 | 1.43 | 0.97 | – | – | 36 | 109 | 3.38 | – | –
Oc1ccc2c3c1O[C@H]1c4ncc(-c5ccc(Cl)cc5)cc4C=C4[C@@H](C2)N(CC2CC2)CC[C@]431 | – | – | – | – | – | – | – | 2.2 | 4.8 | 5.97 | 13 | 2.71 | – | inactive | – | – | 0.58 | inactive | inactive
CN1CC[C@]23c4c5ccc(O)c4O[C@H]2c2ncc(-c4ccc(Cl)cc4)cc2C[C@@]3(OC(=O)c2ccccc2)[C@H]1C5 | – | – | – | – | 55 | 4620 | – | 6.6 | 4.9 | 112 | 84 | 17 | – | inactive | – | – | 45 | – | inactive
